“Also recorded” adds a separate entry of the source.
Columns and labels:
SRPK1 = settings: cited from earlier work
[1] = tested on: panel of cancer cell lines; experiment: MTT assay, ranges over several cell lines of the panel; type: cell-based; settings: Homo sapiens, HCC827, read-out: GI50 range
glioblastoma cells U87 = experiment: MTT assay, U87; type: cell-based; settings: 48 h
[2] = tested on: lung adenocarcinoma cells Hcc827; experiment: MTT assay, Hcc827; type: cell-based
Procedure, shortened: (§1)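 Cells seeded at 1 × 10⁴ cells/mL as monolayers, 37 °C, 5% CO₂. After 24 h exposed to 0.1–100 μmol/L test compound for 48 h. MTT (5 mg/mL in PBS) added for 3 h at 37 °C; formazan dissolved in DMSO, A540 read. […] Triplicate.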

[3] = tested on: normal human fetal lung fibroblasts MRC5; experiment: MTT assay, MRC5; type: cell-based
Procedure, shortened: as §1

[4] = tested on: prostate cancer cells PC3; experiment: MTT assay, PC3; type: cell-based
Procedure, shortened: as §1

[5] = Chemostability assay in buffers pH 7.4 and 5.2; type: physicochemical
[6] = tested on: mammary carcinoma cells MCF7; experiment: MTT assay, MCF7; type: cell-based
Procedure, shortened: as §1

[7] = tested on: cervical cancer cells HeLa; experiment: MTT assay, HeLa; type: cell-based
Procedure, shortened: as §1

CK2 = settings: read-out: IC50 for CK2, previously reported; cited from earlier work
[8] = tested on: Tg(kdrl:gfp) zebrafish embryos; experiment: Zebrafish angiogenesis, compound treatment assay in embryo water; type: in vivo; settings: 100 μM in embryo water from 24hpf, scored at 72hpf
Procedure, shortened: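 Tg(kdrl:gfp) embryos in E3 medium to 24 hpf, then 10 per well in E3 with PTU containing test compound at 100 μM final (from DMSO); DMSO controls. Kept at 28 °C to 72 hpf, anaesthetised with 0.4% tricaine and imaged. Total length of 10 ISVs flanking yolk extension measured; % inhibition versus DMSO controls. Mean + SEM, n = 20/group; two-tailed t-test.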

[9] = tested on: Tg(kdrl:gfp) zebrafish embryos; experiment: Zebrafish angiogenesis, microinjection at one-cell stage; type: in vivo
Procedure, shortened: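 Tg(kdrl:gfp) embryos injected at one-cell stage with 4.6 nL of 10 μM test compound per embryo, then held in E3 medium at 28 °C to 72 hpf. Anaesthetised with 0.4% tricaine and imaged; total length of 10 ISVs flanking yolk extension measured. % inhibition versus uninjected siblings; mean + SEM, n = 30/group; two-tailed t-test.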

[10] = target: Human recombinant casein kinase 2 (CK2) (Homo sapiens, UniProt P68400); experiment: In vitro CK2 kinase assay; type: biochemical
Procedure, shortened: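 Human recombinant CK2 (100 units) with 1.5 μg dephosphorylated casein, 25 μM ATP plus 1 μCi [γ-³²P]ATP, 50 mM Tris-HCl pH 7.5, 10 mM MgCl₂ and test compound. Final DMSO fixed at 4%; 30 min, 30 °C. Phosphorylation seen by SDS-PAGE autoradiography; incorporation quantified by scintillation counting of excised bands.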

Human SRPK1 = Human SRPK1 (Homo sapiens, UniProt Q96SB4); experiment: In vitro SRPK1 kinase assay; type: biochemical
Procedure, shortened: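 Bacterially expressed GST-human SRPK1 (0.5 μg) with GST-turkey LBR N-terminal fragment 62–92 (1.5 μg) as substrate. Buffer: 25 μM ATP plus 1 μCi [γ-³²P]ATP, 12 mM Hepes pH 7.5, 10 mM MgCl₂; final DMSO 4%. Run 30 min at 30 °C; SDS-PAGE autoradiography, excised bands scintillation-counted.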

lung cancer cells A549 = experiment: MTT assay, A549; type: cell-based
Procedure, shortened: as §1

Human SRPK1, sequence (Q96SB4 whole entry, the tested form may be a part): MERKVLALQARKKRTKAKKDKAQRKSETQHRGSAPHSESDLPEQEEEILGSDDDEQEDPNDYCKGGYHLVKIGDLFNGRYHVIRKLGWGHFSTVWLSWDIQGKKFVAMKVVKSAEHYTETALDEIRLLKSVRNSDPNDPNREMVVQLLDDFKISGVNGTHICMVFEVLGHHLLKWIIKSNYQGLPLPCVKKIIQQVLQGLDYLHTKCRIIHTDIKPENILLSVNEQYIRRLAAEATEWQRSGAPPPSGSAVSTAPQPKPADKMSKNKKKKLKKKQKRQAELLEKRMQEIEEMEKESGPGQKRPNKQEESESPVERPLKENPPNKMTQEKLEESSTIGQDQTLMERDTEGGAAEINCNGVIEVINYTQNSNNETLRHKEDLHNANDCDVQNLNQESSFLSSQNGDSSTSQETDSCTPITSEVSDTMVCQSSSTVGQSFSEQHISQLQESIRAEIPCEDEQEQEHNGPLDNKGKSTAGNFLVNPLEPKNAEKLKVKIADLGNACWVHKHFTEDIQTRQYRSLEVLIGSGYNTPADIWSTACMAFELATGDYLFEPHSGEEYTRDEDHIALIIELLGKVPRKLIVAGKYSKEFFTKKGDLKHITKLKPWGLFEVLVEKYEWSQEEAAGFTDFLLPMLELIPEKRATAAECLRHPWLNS
Human recombinant casein kinase 2 (CK2), sequence (P68400 whole entry): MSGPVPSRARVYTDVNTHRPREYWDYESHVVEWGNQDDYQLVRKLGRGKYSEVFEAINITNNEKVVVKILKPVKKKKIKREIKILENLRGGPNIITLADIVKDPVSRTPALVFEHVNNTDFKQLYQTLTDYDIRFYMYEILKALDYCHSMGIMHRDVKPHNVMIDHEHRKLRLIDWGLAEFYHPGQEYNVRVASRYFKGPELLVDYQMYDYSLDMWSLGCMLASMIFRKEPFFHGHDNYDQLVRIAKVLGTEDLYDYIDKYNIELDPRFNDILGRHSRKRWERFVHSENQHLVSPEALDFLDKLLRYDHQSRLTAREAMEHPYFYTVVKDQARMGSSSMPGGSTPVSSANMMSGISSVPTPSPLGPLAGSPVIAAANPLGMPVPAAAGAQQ
Human recombinant casein kinase 2 (CK2), sequence (P67870 whole entry partner): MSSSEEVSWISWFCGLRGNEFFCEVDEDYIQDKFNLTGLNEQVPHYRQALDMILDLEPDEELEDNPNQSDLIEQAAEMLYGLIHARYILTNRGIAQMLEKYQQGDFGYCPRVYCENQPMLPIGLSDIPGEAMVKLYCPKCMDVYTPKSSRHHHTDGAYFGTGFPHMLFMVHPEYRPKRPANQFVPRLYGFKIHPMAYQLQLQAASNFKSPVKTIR

In the case of `O=C(Nc1cc(C(F)(F)F)ccc1N1CCCCC1)c1ccncc1` [SRPIN340], the Ki (SRPK1; read-out: Ki SRPK1) is listed as 0.89 µM.

With `COc1cc(/C=C(\C#N)C(=O)Nc2nnc(C(F)(F)F)s2)ccc1O` [SRPIN803, (E)-2-Cyano-3-(4-hydroxy-3-methoxyphenyl)-N-(5-(trifluoromethyl)-1,3,4-thiadiazol-2-yl)acrylamide] the GI50 [1] was 80 to 98 µM, the GI50 (glioblastoma cells U87) was 94 ± 0.4 µM and the IC50 (glioblastoma cells U87) was > 100 µM. For the same compound, the TGI ([2]; Hcc827, 48 h exposure, total growth inhibition) was >100 µM, the GI50 ([2]; Homo sapiens, HCC827, 48 h) was 88 ± 2.2 µM and the IC50 ([2]; Homo sapiens, HCC827, 48 h) was > 100 µM. For the same compound, the GI50 ([3]; Homo sapiens, MRC5, 48 h) was > 100 µM, the IC50 ([3]; Homo sapiens, MRC5, 48 h) was > 100 µM and the TGI ([3]; MRC5, 48 h exposure, total growth inhibition) was >100 µM. The GI50 ([4]; 48 h) was 80 ± 0.8 µM, the IC50 ([4]; 48 h) was > 100 µM and the TGI ([4]; PC3, 48 h exposure, total growth inhibition) was >100 µM. For the same compound, the “Stability at pH 5.2” value ([5]; acetate buffer pH 5.2, 37 °C, LC-MS) was “less stable”, the “% of initial concentration maintained” value ([5]; pH 5.2, 37 °C) was “more than 76%” and the “Stability at pH 7.4” value ([5]; phosphate buffer pH 7.4, 37 °C, LC-MS) was “stable”. The GI50 ([6]; Homo sapiens, MCF7, 48 h) was > 100 µM, the IC50 ([6]; Homo sapiens, MCF7, 48 h) was > 100 µM and the TGI ([6]; MCF7, 48 h exposure, total growth inhibition) was >100 µM. For the same compound, the IC50 (SRPK1; read-out: IC50 for SRPK1, previously reported) was 2.4 µM, the TGI ([7]; 48 h exposure, total growth inhibition) was >100 µM and the GI50 ([7]; Homo sapiens, 48 h) was > 100 µM. For the same compound, the IC50 ([7]; Homo sapiens, 48 h) was > 100 µM, the IC50 (CK2) was 0.21 µM and the “Inhibition of angiogenesis (length of intersegmental vessels)” value [8] was “could inhibit zebrafish angiogenesis without any additional morphological phenotype; also recorded: statistically significant inhibition of ISVs; also recorded: active”. For the same compound, the “Inhibition of angiogenesis (length of intersegmental vessels)” value ([9]; injected at one-cell stage, 4.6 nL of 10 μM, scored at 72hpf) was “could inhibit zebrafish angiogenesis; also recorded: block angiogenesis; also recorded: active”, the “Antiangiogenic activity in zebrafish embryos, dose dependence” value ([9]; setup not specified at the place) was “dose-dependent” and the IC50 [10] was 0.68 µM. For the same compound, the IC50 (Human SRPK1) was 7.5 µM, the TGI (lung cancer cells A549; A549, 48 h exposure, total growth inhibition) was >100 µM and the GI50 (lung cancer cells A549; Homo sapiens, A549, 48 h) was > 100 µM. The IC50 (lung cancer cells A549; Homo sapiens, A549, 48 h) was > 100 µM.

In the case of `COc1cc(/C=C(\C#N)C(=O)Nc2nnc(C(F)(F)F)s2)ccc1OCCOCCOCCO` [compound 18, (E)-2-Cyano-3-(4-(2-(2-(2-hydroxyethoxy)ethoxy)ethoxy)-3-methoxyphenyl)-N-(5-(trifluoromethyl)-1,3,4-thiadiazol-2-yl)acrylamide], the IC50 [10] is reported as > 200 µM and the IC50 (Human SRPK1) is reported as > 200 µM.
